ChEMBL document CHEMBL1133118 (J Med Chem, 2000)

Columns and labels:
Adenosine receptor A2b [1] = molecular target: T1, Adenosine receptor A2b (Homo sapiens, UniProt P29275); assay: Displacement of [3H]DPCPX from Adenosine A2b receptor expressed in CHO cells; assay type: cell-based
T1 sequence (P29275 whole entry): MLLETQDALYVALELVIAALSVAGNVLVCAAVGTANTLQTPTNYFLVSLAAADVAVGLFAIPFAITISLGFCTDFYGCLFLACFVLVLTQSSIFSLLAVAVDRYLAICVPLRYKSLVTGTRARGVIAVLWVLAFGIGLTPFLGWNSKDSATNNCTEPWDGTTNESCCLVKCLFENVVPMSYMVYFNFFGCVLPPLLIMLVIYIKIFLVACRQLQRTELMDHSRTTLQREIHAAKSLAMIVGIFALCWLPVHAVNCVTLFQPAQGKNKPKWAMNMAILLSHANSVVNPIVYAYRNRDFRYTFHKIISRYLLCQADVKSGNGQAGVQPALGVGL

Adenosine receptor A2a [2] = molecular target: T2, Adenosine receptor A2a (Homo sapiens, UniProt P29274); assay: Displacement of [3H]-SCH- 58261 from human adenosine A2A receptor expressed in CHO cells; assay type: cell-based
T2 sequence (P29274 whole entry): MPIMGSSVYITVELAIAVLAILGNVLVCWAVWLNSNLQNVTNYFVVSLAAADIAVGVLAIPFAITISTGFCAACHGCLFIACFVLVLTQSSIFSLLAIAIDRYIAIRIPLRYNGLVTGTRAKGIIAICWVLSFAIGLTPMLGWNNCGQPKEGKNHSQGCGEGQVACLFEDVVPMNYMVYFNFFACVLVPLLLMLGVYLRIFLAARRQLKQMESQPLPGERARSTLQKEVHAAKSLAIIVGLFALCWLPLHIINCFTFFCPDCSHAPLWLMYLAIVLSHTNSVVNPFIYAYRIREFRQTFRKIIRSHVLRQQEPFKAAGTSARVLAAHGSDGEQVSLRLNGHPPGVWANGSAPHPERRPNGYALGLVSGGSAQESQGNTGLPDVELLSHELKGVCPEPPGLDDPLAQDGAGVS

Adenosine receptor A1 [3] = molecular target: T3, Adenosine receptor A1 (Homo sapiens, UniProt P30542); assay: Displacement of [3H]DPCPX from human adenosine A1 receptor expressed in CHO cells; range 2894-3460; assay type: cell-based
T3 sequence (P30542 whole entry): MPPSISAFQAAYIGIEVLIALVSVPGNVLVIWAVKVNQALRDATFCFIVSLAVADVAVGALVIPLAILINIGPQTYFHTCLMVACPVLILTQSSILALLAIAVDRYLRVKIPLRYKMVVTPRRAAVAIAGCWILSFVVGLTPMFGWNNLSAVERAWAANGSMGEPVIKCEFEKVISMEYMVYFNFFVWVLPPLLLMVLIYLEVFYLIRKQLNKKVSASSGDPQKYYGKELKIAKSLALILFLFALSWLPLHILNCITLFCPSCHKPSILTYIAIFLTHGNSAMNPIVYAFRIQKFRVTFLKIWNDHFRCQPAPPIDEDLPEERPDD

Adenosine receptor A3 [4] = molecular target: T4, Adenosine receptor A3 (Homo sapiens, UniProt P0DMS8); assay: Displacement of [3H]MRE3008-F20 from human adenosine A3 receptor expressed in CHO cells; range 34-76; assay type: cell-based
T4 sequence (P0DMS8 whole entry): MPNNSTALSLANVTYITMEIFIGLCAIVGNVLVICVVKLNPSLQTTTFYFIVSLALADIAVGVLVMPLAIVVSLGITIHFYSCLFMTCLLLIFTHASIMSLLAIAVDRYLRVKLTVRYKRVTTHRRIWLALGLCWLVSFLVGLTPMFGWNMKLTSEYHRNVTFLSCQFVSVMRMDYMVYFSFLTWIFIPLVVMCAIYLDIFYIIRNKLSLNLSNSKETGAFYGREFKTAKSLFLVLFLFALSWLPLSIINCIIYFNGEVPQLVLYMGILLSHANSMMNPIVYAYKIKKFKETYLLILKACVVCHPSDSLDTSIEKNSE

[5] = molecular target: Adenosine receptors; A1 & A3 (Homo sapiens) (UniProt P30542+P0DMS8); assay: Ratio of binding affinity of human A1 receptor to that of human A3 receptor; assay type: protein assay
Procedure, shortened: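 Ki ratio from displacement in CHO membranes, 6–8 concentrations, n=3-6, filtration counting. A1: 1 nM [3H]DPCPX, 50 μg protein, 120 min at 25 °C, nonspecific with 10 μM CHA. A3: 1 nM [3H]MRE3008-F20, 50 μg protein, Tris/10 mM MgCl2 pH 7.4, 120 min at 4 °C, nonspecific with 1 μM MRE3008-F20.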

[6] = molecular target: Adenosine receptors; A2b & A3 (Homo sapiens) (UniProt P29275+P0DMS8); assay: Ratio of binding affinity of human A2B receptor to that of human A3 receptor; assay type: protein assay
Procedure, shortened: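 Ki ratio, n=3-6, 6–8 concentrations. A2B in HEK-293 membranes (20 μg): 40 nM [3H]DPCPX, 50 mM Tris HCl, 10 mM MgCl2, 1 mM EDTA, 0.1 mM benzamidine pH 7.4, 2 IU/mL adenosine deaminase, 60 min at 25 °C, nonspecific with 100 μM NECA. A3 in CHO membranes (50 μg): 1 nM [3H]MRE3008-F20, 120 min at 4 °C.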

[7] = molecular target: T5, Adenosine receptor A3 (Homo sapiens) (UniProt P0DMS8); assay: Percentage of blockade by 1 uM of the inhibition by 100 nM IB-MECA-inhibited cAMP accumulation in CHO cells expressing human adenosine A3 receptor.; assay type: functional, cell-based
T5 sequence (whole entry): T4 sequence (P0DMS8 whole entry)
Procedure, shortened: (§1)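 CHO cells stably expressing human A3 receptor; membranes in 50 mM Tris HCl, 10 mM MgCl2, 1 mM EDTA pH 7.4 with 5 μM GTP, 0.5 mM […] and 2.0 IU/mL adenosine deaminase. Preincubated 10 min at 37 °C, then IB-MECA (100 nM) and/or antagonist with 1 mM ATP and 10 μM forskolin for 10 min. Boiled 2 min. cAMP read by [3H]cAMP competition with adrenal binding protein.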

Adenosine receptor A2a [8] = molecular target: T2, Adenosine receptor A2a; assay: Displacement of [3H]-SCH- 58261 from human adenosine A2A receptor expressed in CHO cells; range 1770-2327; assay type: cell-based
Adenosine receptor A1 [9] = molecular target: T3, Adenosine receptor A1; assay: Displacement of [3H]DPCPX from human adenosine A1 receptor expressed in CHO cells; range 191-339; assay type: cell-based
Adenosine receptor A3 [10] = molecular target: T4, Adenosine receptor A3; assay: Displacement of [3H]MRE3008-F20 from human adenosine A3 receptor expressed in CHO cells; range 17-36; assay type: cell-based
Adenosine receptor A2b [11] = molecular target: T1, Adenosine receptor A2b; assay: Displacement of [3H]DPCPX from Adenosine A2b receptor expressed in […]; range 1770-2327; assay type: cell-based
[12] = molecular target: T5, Adenosine receptor A3 (Homo sapiens); assay: Percent reversal of 100 nM IB-MECA-inhibited cAMP accumulation in CHO cells expressing human adenosine A3 receptor at 1 uM; range 73-110; assay type: functional, cell-based; procedure, shortened: as §1
Adenosine receptor A3 [13] = molecular target: T4, Adenosine receptor A3; assay: Displacement of [3H]MRE3008-F20 from human adenosine A3 receptor expressed in CHO cells; range 0.32-0.74; assay type: cell-based
Adenosine receptor A2a [14] = molecular target: T2, Adenosine receptor A2a; assay: Displacement of [3H]-SCH- 58261 from human adenosine A2A receptor expressed in CHO cells; range 150-207; assay type: cell-based
Adenosine receptor A1 [15] = molecular target: T3, Adenosine receptor A1; assay: Displacement of [3H]-DPCPX from human adenosine A1 receptor expressed in CHO cells; […]; assay type: cell-based
Adenosine receptor A3 [16] = molecular target: T4, Adenosine receptor A3; assay: Inhibition of cAMP accumulation in CHO cells expressing human adenosine A3 receptor; range 3.5-7.6; assay type: functional, cell-based
Adenosine receptor A3 [17] = molecular target: T4, Adenosine receptor A3; assay: Displacement of [3H]MRE3008-F20 from human adenosine A3 receptor expressed in CHO cells; range 1061-1245; assay type: cell-based
Adenosine receptor A2a [18] = molecular target: T2, Adenosine receptor A2a; assay: Displacement of [3H]-SCH- 58261 from human adenosine A2A receptor expressed in CHO cells; range 36-55; assay type: cell-based
Procedure, shortened: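 Membranes from CHO cells stably expressing human A2A receptor, grown in DMEM/F12 without nucleosides, resuspended in 50 mM Tris HCl, 10 mM MgCl2, pH 7.4; 50 μg protein/assay. Competition with [3H]SCH 58261 at 6–8 or more compound concentrations, 60 min at 25 °C; nonspecific binding with 50 μM NECA. Filtration on GF/B filters, scintillation counting; n=3-6.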

Adenosine receptor A2b [19] = molecular target: T1, Adenosine receptor A2b; assay: Displacement of [3H]DPCPX from Adenosine A2b receptor expressed in CHO cells; range 343-468; assay type: cell-based; conditions: in the assay text read “HEK-293 cells” for “CHO cells”
Procedure, shortened: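 Human recombinant A2B receptor was expressed in HEK-293 cell membranes (20 μg protein). Incubated with 40 nM [3H]DPCPX in 50 mM Tris HCl, 10 mM MgCl2, 1 mM EDTA, 0.1 mM benzamidine, pH 7.4, with 2 IU/mL adenosine deaminase, at least 6–8 test concentrations, 60 min, 25 °C. Nonspecific binding was taken with 100 μM NECA; n=3-6.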

Adenosine receptor A1 [20] = molecular target: T3, Adenosine receptor A1; assay: Displacement of [3H]DPCPX from human adenosine A1 receptor expressed in CHO cells; range 134-229; assay type: cell-based
Adenosine receptor A2b [21] = molecular target: T1, Adenosine receptor A2b; assay: Displacement of [3H]DPCPX from Adenosine A2b receptor expressed in […]; range 226-301; assay type: cell-based
Adenosine receptor A2a [22] = molecular target: T2, Adenosine receptor A2a; assay: Displacement of [3H]-SCH- 58261 from human adenosine A2A receptor expressed in CHO cells; range 1220-1590; assay type: cell-based
Adenosine receptor A1 [23] = molecular target: T3, Adenosine receptor A1; assay: Displacement of [3H]DPCPX from human adenosine A1 receptor expressed in CHO cells; range 928-1297; assay type: cell-based
Adenosine receptor A3 [24] = molecular target: T4, Adenosine receptor A3; assay: Inhibition of cAMP accumulation in CHO cells expressing human adenosine A3 receptor; range 1.7-4.2; assay type: functional, cell-based
[25] = molecular target: T5, Adenosine receptor A3 (Homo sapiens); conditions: CHO, 1 uM
Adenosine receptor A3 [26] = molecular target: T4, Adenosine receptor A3; assay: biochemical

O=C(Nc1cccc(Cl)c1)Nc1nc2nn(CCc3cccc4ccccc34)cc2c2nc(-c3ccco3)nn12
Ki (Adenosine receptor A2b [1]): > 10000 nM | Ki (Adenosine receptor A2a [2]): > 10000 nM | Ki (Adenosine receptor A1 [3]): 3160 nM | Ki (Adenosine receptor A3 [4]): 51 nM | Ratio [5]: 62 | Ratio [6]: > 196 | inhibition [7]: 40%

COc1ccc(NC(=O)Nc2nc3nn(CCc4cc(Br)c(Br)cc4Br)cc3c3nc(-c4ccco4)nn23)cc1
Ki (Adenosine receptor A2b [1]): > 10000 nM | Ki (Adenosine receptor A2a [8]): 2030 nM | Ki (Adenosine receptor A1 [9]): 255 nM | Ki (Adenosine receptor A3 [10]): 25 nM | Ratio [5]: 10.2 | Ratio [6]: > 400 | inhibition [7]: 50%

C=CCn1cc2c(nc(NC(=O)Nc3ccc(OC)cc3)n3nc(-c4ccco4)nc23)n1
Ki (Adenosine receptor A2b [11]): 2030 nM | inhibition [12]: 90% | Ki (Adenosine receptor A3 [13]): 0.48 nM | Ki (Adenosine receptor A2a [14]): 176 nM | Ki (Adenosine receptor A1 [15]): 1530 nM | IC50 (Adenosine receptor A3 [16]): 5.1 nM | Ratio [5]: 3190 | Ratio [6]: 4230

CC(C)(C)n1cc2c(nc(N)n3nc(-c4ccco4)nc23)n1
Ki (Adenosine receptor A3 [17]): 1150 nM | Ki (Adenosine receptor A2a [18]): 45 nM | Ki (Adenosine receptor A2b [19]): 400 nM | Ki (Adenosine receptor A1 [20]): 175 nM | Ratio [5]: 0.15 | Ratio [6]: 0.35 | inhibition [7]: 9%

COc1ccc(NC(=O)Nc2nc3nn(C)cc3c3nc(-c4ccco4)nn23)cc1
Ki (Adenosine receptor A2b [21]): 261 nM | Ki (Adenosine receptor A2a [22]): 1390 nM | Ki (Adenosine receptor A1 [23]): 1100 nM | IC50 (Adenosine receptor A3 [24]): 2.7 nM | Ratio [5]: 5480 | Ratio [6]: 1300 | inhibition [25]: 94% | Ki (Adenosine receptor A3 [26]): 0.2 nM
